In the library only some 3.5% were active in any assay of this set; here they are far more common.
MrgX1 PAM: allosterically activates human MrgX1 receptor signaling | 0.63% of 310,000 active | B-score at 10 µM | AID 588675 | MrgX1-HEK293, Fluo-4 calcium flux, FDSS; hits give high values | Q96LB2;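 active = plate-corrected calcium response at least 3 library SD above typical, normal starting fluorescence, not activating the receptor alone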;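 note: compound read alongside a low EC10 to EC30 dose of BAM8-22 agonist; peak minus trough fluorescence over baseline measured at the second addition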
RGS4 act: potentiators or activators of RGS4; HEK293 M3R/inducible RGS4, carbachol calcium flux Fluo4; hits give low values; B-score at 10 µM; 0.92% of 310,000 active;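 active = B-score of the integrated calcium signal more than 4 SD below the library mean, with starting fluorescence not abnormally high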;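 note: negative B-score means reduced calcium response which marks RGS4 activation or potentiation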
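Material: M3R-expressing HEK293 line, RGS4 induced by doxycycline | Schedule: Overnight RGS4 induction, 30 min dye load 37 °C, 20 min compound RT | Measured by: Fluo4 fluorescence kinetic imaging of calcium | Read-out: Integrated calcium ratio converted to B score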
RGS4 inh: inhibitors of human RGS4. P49798. HEK293 M3R/RGS4 inducible, Fluo-4 calcium flux; hits give high values; triggered by carbachol at its EC20. B-score at 10 µM. 0.45% of 310,000 active;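 active = B-score, a plate-corrected calcium signal, over three deviations above library mean, with baseline fluorescence within five deviations of library mean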;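 note: RGS4 expression induced by doxycycline in cells with stable M3 receptor; B-score is computed from the integrated fluorescence ratio over baseline after carbachol; higher B-score means a larger calcium signal and so more RGS4 inhibition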
Target sequence (P49798 whole entry, looked up): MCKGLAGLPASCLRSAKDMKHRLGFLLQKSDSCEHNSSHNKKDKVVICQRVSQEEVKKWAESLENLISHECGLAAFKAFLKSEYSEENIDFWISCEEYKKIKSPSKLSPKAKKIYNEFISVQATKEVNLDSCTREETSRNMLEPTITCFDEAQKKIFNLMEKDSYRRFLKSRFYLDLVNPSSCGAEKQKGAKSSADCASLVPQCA
MrgX1 ag: human MrgX1 receptor agonism, primary screen | Q96LB2 | MrgX1-HEK293 cells, Fluo-4 calcium fluorescence, agonist mode; hits give high values | B-score at 10 µM | 0.44% of 310,000 active;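 active = calcium response B-score plate-corrected fluorescence ratio at least 3 library SD, with starting fluorescence B-score inside 5 SD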
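Test system: Stable human MrgX1 HEK293 cell line | Schedule: Overnight plating before 1 h dye loading | Read-out basis: Baseline-normalised fluorescence change ratio, B-scored | Detection: Kinetic calcium dye fluorescence, Fluo-4 NW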
MrgX1 antag: antagonists of human MrgX1 receptor; Q96LB2; MRGX1-HEK293 calcium flux, Fluo-4, BAM8-22 antagonism; hits give low values; 1.3% of 310,000 active; AID 588676; B-score at 10 µM;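 active = calcium-response B-score plate-corrected more than 3 library SD below zero, starting fluorescence within 5 deviations, no agonist response on first addition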;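 note: peak minus trough fluorescence over baseline after final BAM8-22 challenge near maximal dose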
Active calls of the source: *; i = inactive; . = no result shown.

SMILES	MrgX1 PAM	RGS4 act	RGS4 inh	MrgX1 ag	MrgX1 antag
COCCN(C(=O)Cc1cccs1)C(C(=O)NCc1ccc(OC)cc1)c1ccc(C(C)C)cc1 (configuration not stated)	i	-7*	i	i	i
CCc1ccc(CN2CCC(C(=O)Nc3ccc(Oc4ccccc4)nc3)CC2)o1	i	i	i	i	i
CCCCn1c(SCC(N)=O)nc2ccc(N3CCOCC3)cc2c1=O	i	i	i	i	i
COc1ccc(-c2nnc(SCC(=O)c3ccc(C)o3)o2)cc1	.	i	i	.	.
Cn1cnnc1SC(C(=O)Nc1cccc(C(F)(F)F)c1)c1ccccc1 (configuration not stated)	i	i	i	i	i
O=C1CC(c2ccc(Cl)cc2)CC(=O)C1CS(=O)(=O)c1ccccc1 (configuration not stated)	i	-7.2*	i	i	i
O=C(c1ccc2oc(Cc3ccc(Cl)cc3)nc2c1)N1CC[C@H](O)C1	i	i	i	i	i
CCn1c(COc2ccc(OC)cc2)nc2ccccc21	i	i	i	i	i
COc1cc(/C=C2\NC(=S)N(C)C2=O)ccc1O	i	i	i	i	i
Cc1ccsc1CN(C)CC(=O)Nc1ccc([N+](=O)[O-])cc1Cl	i	-8.5*	i	i	i
CCOc1ccccc1NC(=O)C1(S(=O)(=O)c2ccc(Cl)cc2)CC1	i	-7*	i	i	i
COc1cccc(CN(C)C(=O)CCN(c2ccccc2)S(=O)(=O)c2ccc(C)cc2)c1OC	i	i	i	i	i
O=C(Nc1cccc(S(=O)(=O)N2CCCC2)c1)c1ccc2c(=O)n3c(nc2c1)CCCCC3	i	i	i	i	i
COc1ccc(OC)c(CCNC(=O)c2ccc3c(=O)[nH]c4c(C(=O)NC(C)C)sc(=S)n4c3c2)c1	i	-8.8*	i	i	-8*
O=C(CSc1nnc(COc2ccc(Cl)cc2)o1)NC1CC2CCC1C2 (configuration not stated)	i	i	i	i	-4.7*
COC(=O)c1ccc(N)c(N=CC2=C(O)CC(C)(C)CC2=O)c1	i	i	i	27*	i
COc1ccccc1N(Cc1cc(=O)[nH]c2ccccc12)C(=O)C(C)C	i	i	i	i	i
O=C(c1ccc2ccccc2n1)N1CCN(Cc2c(F)cccc2Cl)CC1	i	i	i	i	i
CC(C)Nc1ccc(Nc2ccnc3cc4ccccc4cc23)cc1	i	-9.9*	i	i	i
CC(C)c1ccc(C(=O)N/N=C/c2cccc(Cl)c2Cl)cc1	6.5*	i	i	i	i
O=C(OCCN1C(=O)c2cccc3c(N4CCOCC4)ccc(c23)C1=O)c1ccccc1Cl	i	-8.2*	i	i	i
CC1(c2nnc(-c3ccc(Cl)cc3)o2)CC(c2c(Cl)cccc2Cl)=NO1 (configuration not stated)	i	-9.2*	i	i	i
O=C1/C(=C/C=C/c2ccco2)SC(=S)N1NS(=O)(=O)c1ccccc1	7.9*	.	.	i	i
Cc1ccc(CNC(=S)NC2CCCCC2)cc1	i	i	i	i	i
Cc1ccc(S(=O)(=O)c2cc3c(=O)n4ccccc4nc3n(Cc3ccco3)c2=N)cc1C	i	i	i	31*	i
O=C(COc1ccc(Cl)cc1)NCc1nnc(SCC(=O)NC2CCCC2)o1	i	i	i	i	-6.4*
C/C(=C\C(=O)c1ccc(Br)cc1)Nc1ccc(Cl)cc1	i	-7.2*	i	i	i
Cc1ccc(NS(=O)(=O)c2cc(Br)cnc2N)c(Cl)c1	i	-7*	i	i	i
Cc1ccc(/C(=N\O)c2oc3c(C)c4oc(=O)cc(C)c4cc3c2C)cc1	10*	-8.1*	i	i	i
CC(C)=CCc1c(O)cc2oc3c(CC=C(C)C)c(O)c(O)c(CC=C(C)C)c3c(=O)c2c1O	i	i	i	i	-5.6*

Screens deposited in PubChem BioAssay by Johns Hopkins Ion Channel Center.
